We go through nine compounds from ChEMBL document CHEMBL1152342, “Thiazomycins, thiazolyl peptide antibiotics from Amycolatopsis fastidiosa” (2009).

Converted amounts (≈) assume the structure as drawn.

Type in all cases: functional
For experiment [1], the system named is Staphylococcus aureus. The experiment in a line: Antibacterial activity against macrolide, imipenem, methicillin-resistant Staphylococcus aureus MB5393 after 20 hrs by twofold serial broth dilution method. The settings on record: MB5393, 20 h. The method, boiled down: (§1)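 MICs by NCCLS (now CLSI) twofold serial broth dilution. Cation-adjusted Mueller Hinton broth was the standard medium, with CAMHB + 2.5% lysed horse blood used for certain strains. Cultures were incubated at 37 °C for 20 h before reading.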
Background: Dilution methods test growth across graded concentrations, often in twofold steps.

Experiment [2] concerns Staphylococcus aureus. The experiment is described as follows: Antibacterial activity against methicillin-sensitive Staphylococcus aureus MB2865 after 20 hrs by twofold serial broth dilution method. The conditions noted are these: MB2865, 20 h. The method, boiled down:
as §1

Experiment [3] concerns Staphylococcus aureus. The experiment in a line: Antibacterial activity against methicillin-sensitive Staphylococcus aureus MB2865 after 20 hrs by twofold serial broth dilution method in presence of 50% human serum. The conditions noted are these: MB2865, 20 h. The method, boiled down:
as §1

The test system of experiment [4] is Staphylococcus aureus. The experiment is described as follows: Antibacterial activity against macrolide-sensitive, Linezolid, methicillin-resistant Staphylococcus aureus CL5814 after 20 hrs by twofold serial broth dilution method. The settings on record: CL5814, 20 h. The method, boiled down:
as §1

Experiment [5] concerns Staphylococcus aureus. The experiment in a line: Antibacterial activity against macrolide, methicillin-resistant Staphylococcus aureus CL5705 after 20 hrs by twofold serial broth dilution method. The conditions noted are these: CL5705, 20 h. Put shortly: as §1
Experiment [6] relates to Staphylococcus aureus. The experiment in a line: Antibacterial activity against vancomycin-intermediate, macrolide, methicillin-resistant Staphylococcus aureus CL5706 after 20 hrs by twofold serial broth dilution method. The conditions noted are these: CL5706, 20 h. Put shortly: as §1
Experiment [7] concerns Staphylococcus haemolyticus. The experiment is described as follows: Antibacterial activity against ampicillin-sensitive Staphylococcus haemolyticus CL8544 after 20 hrs by twofold serial broth dilution method. The conditions noted are these: CL8544, 20 h. Put shortly: as §1
In experiment [8] the test system is Staphylococcus epidermidis. The experiment is described as follows: Antibacterial activity against Staphylococcus epidermidis CL8040 after 20 hrs by twofold serial broth dilution method. The settings on record: CL8040, 20 h. The method, boiled down: as §1
Experiment [9] concerns Enterococcus faecalis. The experiment in a line: Antibacterial activity against vancomycin-sensitive Enterococcus faecalis CL8516 after 20 hrs by twofold serial broth dilution method. The settings on record: CL8516, 20 h. The method, boiled down: as §1
The test system of experiment [10] is Enterococcus faecalis. The experiment in a line: Antibacterial activity against vancomycin, macrolide-resistant, linezolid-sensitive Enterococcus faecalis CL5246 after 20 hrs by twofold serial broth dilution method. The conditions noted are these: CL5246, 20 h. The method, boiled down:
as §1

The test system of experiment [11] is Enterococcus faecium. The experiment in a line: Antibacterial activity against vancomycin, linezolid-resistant Enterococcus faecium CL5791 after 20 hrs by twofold serial broth dilution method. The settings on record: CL5791, 20 h. Put shortly: as §1
Experiment [12] has as its system Enterococcus faecium. The experiment in a line: Antibacterial activity against vancomycin, linezolid-resistant Enterococcus faecium CL5791 after 20 hrs by twofold serial broth dilution method in presence of 50% human serum. The settings on record: CL5791, 20 h. The method, boiled down:
as §1

Experiment [13] relates to Streptococcus pneumoniae. The experiment in a line: Antibacterial activity against penicillin-sensitive Streptococcus pneumoniae CL8002 after 20 hrs by twofold serial broth dilution method. The conditions noted are these: CL8002, 20 h. The method, boiled down: as §1
Experiment [14] deals with Streptococcus pneumoniae. The experiment is described as follows: Antibacterial activity against penicillin-resistant Streptococcus pneumoniae CL5771 after 20 hrs by twofold serial broth dilution method. The conditions noted are these: CL5771, 20 h. Put shortly: as §1
Experiment [15] relates to Streptococcus pyogenes. The experiment in a line: Antibacterial activity against Streptococcus pyogenes CL10440 after 20 hrs by twofold serial broth dilution method. The conditions noted are these: CL10440, 20 h. The method, boiled down:
as §1

Experiment [16] concerns Candida albicans. The experiment is described as follows: Antifungal activity against Candida albicans MY1055 after 20 hrs by twofold serial broth dilution method. The settings on record: MY1055, 20 h.

Regarding `CC[C@H]1OC(=O)[C@H](C)[C@@H](O[C@H]2C[C@@](C)(OC)[C@@H](O)[C@H](C)O2)[C@H](C)[C@@H](O[C@@H]2O[C@H](C)C[C@H](N(C)C)[C@H]2O)[C@](C)(O)C[C@@H](C)C(=O)[C@H](C)[C@@H](O)[C@]1(C)O` [ERYTHROMYCIN], the minimum inhibitory concentration (MIC) in experiment [1] was over 32 µg/mL; in experiment [2], 0.1 µg/mL (≈ 0.136 µM); in experiment [3] it was 0.1 µg/mL; in experiment [4], 1 µg/mL (≈ 1.36 µM); in experiment [5] it was over 32 µg/mL; in experiment [6], over 32 µg/mL. Besides, the MIC in experiment [7] was 1 µg/mL (≈ 1.36 µM); in experiment [8], 0.25 µg/mL (≈ 0.341 µM); in experiment [9], 1 µg/mL (≈ 1.36 µM); in experiment [10], 32 µg/mL (≈ 43.6 µM); in [11], over 32 µg/mL; in [12], over 32 µg/mL. In addition, the MIC in [13] was 2 µg/mL (≈ 2.73 µM); in [14] it was 2 µg/mL (≈ 2.73 µM); in experiment [15], at most 0.03 µg/mL; in experiment [16] it was over 32 µg/mL.
In the case of `CC(=O)NC[C@H]1CN(c2ccc(N3CCOCC3)c(F)c2)C(=O)O1` [LINEZOLID], the MIC in [4] was over 32 µg/mL; in experiment [7], 2 µg/mL (≈ 5.93 µM); in experiment [8], 1 µg/mL (≈ 2.96 µM); in [11], 32 µg/mL (≈ 94.9 µM); in experiment [12], over 32 µg/mL; in experiment [15], 0.5 µg/mL (≈ 1.48 µM). In [16], this compound yielded an MIC of over 32 µg/mL.
For `C=C(NC(=O)c1csc(-c2nc3c(cc2O)-c2nc(cs2)C(=O)N[C@@H]([C@@H](C)O)C(=O)N/C(=C(\C)OC)c2nc(cs2)C(=O)N[C@@H]2c4nc(cs4)C(=O)N[C@@H](COC(=O)c4[nH]c5cccc6c5c4CO[C@@H]2[C@H](OC)C(=O)OC6)c2nc-3cs2)n1)C(N)=O` [THIAZOMYCIN B], the minimal inhibitory concentration (MIC) was determined as 0.02 µg/mL (≈ 0.0158 µM) in experiment [1]; 0.02 µg/mL (≈ 0.0158 µM) in [2]; 0.25 µg/mL in experiment [3]; 0.02 µg/mL (≈ 0.0158 µM) in experiment [4]; 0.03 µg/mL (≈ 0.0237 µM) in [5]; 0.03 µg/mL (≈ 0.0237 µM) in experiment [6]. The MIC in experiment [7] was 0.03 µg/mL (≈ 0.0237 µM); in [8], 0.03 µg/mL (≈ 0.0237 µM); in experiment [9], 0.1 µg/mL (≈ 0.0791 µM); in experiment [10], 0.06 µg/mL (≈ 0.0475 µM); in experiment [11], 0.004 µg/mL (≈ 0.00316 µM); in [12], 0.1 µg/mL. Moreover, the MIC in experiment [13] is 0.008 µg/mL (≈ 0.00633 µM); in experiment [14] it was 0.004 µg/mL (≈ 0.00316 µM); in [15] it was 0.004 µg/mL (≈ 0.00316 µM); in experiment [16] it was over 32 µg/mL.
Take `CO/C(C)=C1/NC(=O)[C@H]([C@@H](C)O)NC(=O)c2csc(n2)-c2cc(O)c(-c3nc(C(N)=O)cs3)nc2-c2csc(n2)[C@@H]2COC(=O)c3[nH]c4cccc5c4c3CO[C@H]([C@H](O[C@H]3C[C@](C)(O)[C@H](N(C)C)[C@H](C)O3)C(=O)OC5)[C@H](NC(=O)c3csc1n3)c1nc(cs1)C(=O)N2` [THIAZOMYCIN C]: the MIC turned out to be 0.05 µg/mL (≈ 0.037 µM) in experiment [1]; 0.05 µg/mL (≈ 0.037 µM) in experiment [2]; 0.1 µg/mL in [3]; 0.03 µg/mL (≈ 0.0222 µM) in [4]; 0.1 µg/mL (≈ 0.0739 µM) in experiment [5]; 0.1 µg/mL (≈ 0.0739 µM) in [6]. Further, the MIC in experiment [7] is 0.1 µg/mL (≈ 0.0739 µM); in experiment [8], 0.1 µg/mL (≈ 0.0739 µM); in [9], over 0.1 µg/mL; in [10] it was 0.1 µg/mL (≈ 0.0739 µM); in experiment [11], 0.1 µg/mL (≈ 0.0739 µM); in [12], 0.1 µg/mL. Moreover, the MIC was 0.01 µg/mL (≈ 0.00739 µM) in experiment [13], 0.006 µg/mL (≈ 0.00444 µM) in experiment [14], 0.006 µg/mL (≈ 0.00444 µM) in experiment [15] and over 32 µg/mL in experiment [16].
Consider `C=C(NC(=O)c1csc(-c2nc3c(cc2O)-c2nc(cs2)C(=O)N[C@@H]([C@@H](C)O)C(=O)N/C(=C(\C)OC)c2nc(cs2)C(=O)N[C@@H]2c4nc(cs4)C(=O)N[C@@H](COC(=O)c4[nH]c5cccc6c5c4CO[C@@H]2[C@H](O[C@H]2C[C@](C)(O)[C@@H](O)[C@H](C)O2)C(=O)OC6)c2nc-3cs2)n1)C(N)=O` [THIAZOMYCIN D], for which the MIC came out at 0.031 µg/mL (≈ 0.0222 µM) in experiment [1]; 0.03 µg/mL (≈ 0.0215 µM) in experiment [2]; 1 µg/mL in [3]; 0.06 µg/mL (≈ 0.043 µM) in [4]; 0.1 µg/mL (≈ 0.0717 µM) in [5]; 0.1 µg/mL (≈ 0.0717 µM) in [6]. Besides, the MIC in experiment [7] was determined as 0.06 µg/mL (≈ 0.043 µM); in [8] it was 0.03 µg/mL (≈ 0.0215 µM); in experiment [9], 0.1 µg/mL (≈ 0.0717 µM); in experiment [10] it was 0.1 µg/mL (≈ 0.0717 µM); in [11], 0.1 µg/mL (≈ 0.0717 µM); in experiment [12], 1 µg/mL. For the same compound, the MIC in [13] is 0.1 µg/mL (≈ 0.0717 µM); in [14], 0.03 µg/mL (≈ 0.0215 µM); in experiment [15], 0.02 µg/mL (≈ 0.0143 µM); in experiment [16], over 32 µg/mL.
For the compound `C=C(NC(=O)c1csc(-c2nc3c(cc2O)-c2nc(cs2)C(=O)N[C@@H]([C@@H](C)O)C(=O)N/C(=C(\C)OC)c2nc(cs2)C(=O)N[C@@H]([C@H](O)[C@H](O[C@H]2C[C@](C)(O)[C@H](N(C)C)[C@H](C)O2)C(=O)O)c2nc(cs2)C(=O)N[C@@H](CO)c2nc-3cs2)n1)C(N)=O` [THIAZOMYCIN E1], the results for the MIC in experiment [2], in experiment [9] and in [13] were 100 µg/mL (≈ 79.7 µM), over 200 µg/mL and 200 µg/mL (≈ 159 µM), respectively.
As to `C=C(NC(=O)c1csc(-c2nc3c(cc2O)-c2nc(cs2)C(=O)N[C@@H]([C@@H](C)O)C(=O)N/C(=C(\C)OC)c2nc(cs2)C(=O)N[C@@H]([C@H](O)[C@H](O)C(=O)O)c2nc(cs2)C(=O)N[C@@H](CO)c2nc-3cs2)n1)C(N)=O` [THIAZOMYCIN E2], the MIC in [2], in experiment [9] and in experiment [13] was over 200 µg/mL in each case.
For the compound `CO/C(C)=C1/NC(=O)[C@H]([C@@H](C)O)NC(=O)c2csc(n2)-c2cc(O)c(-c3nc(C(N)=O)cs3)nc2-c2csc(n2)[C@H](CO)NC(=O)c2csc(n2)[C@H]([C@H](O)[C@H](O)C(=O)O)NC(=O)c2csc1n2` [THIAZOMYCIN E3], the MIC was over 200 µg/mL in experiment [2], 200 µg/mL (≈ 197 µM) in [9] and 200 µg/mL (≈ 197 µM) in [13].
As for `C=C(NC(=O)c1csc(-c2nc3c(cc2O)-c2nc(cs2)C(=O)N[C@@H]([C@@H](C)O)C(=O)N/C(=C(\C)OC)c2nc(cs2)C(=O)N[C@@H]2c4nc(cs4)C(=O)N[C@@H](COC(=O)c4c5c6c(cccc6n4O)COC(=O)[C@@H](O[C@H]4C[C@]6(C)OCN(C)[C@@H]6[C@H](C)O4)[C@H]2OC5)c2nc-3cs2)n1)C(N)=O` [THIAZOMYCIN], the MIC turned out to be 0.003 µg/mL (≈ 0.00209 µM) in experiment [1]; 0.006 µg/mL (≈ 0.00418 µM) in experiment [2]; 0.05 µg/mL in experiment [3]; 0.01 µg/mL (≈ 0.00697 µM) in experiment [4]; 0.01 µg/mL (≈ 0.00697 µM) in [5]; 0.01 µg/mL (≈ 0.00697 µM) in experiment [6]. In addition, the MIC worked out at 0.02 µg/mL (≈ 0.0139 µM) in [7]; 0.03 µg/mL (≈ 0.0209 µM) in experiment [8]; 0.02 µg/mL (≈ 0.0139 µM) in experiment [9]; 0.01 µg/mL (≈ 0.00697 µM) in [10]; 0.002 µg/mL (≈ 0.00139 µM) in experiment [11]; 0.01 µg/mL in experiment [12]. In addition, the MIC is 0.003 µg/mL (≈ 0.00209 µM) in experiment [13], 0.003 µg/mL (≈ 0.00209 µM) in [14], 0.002 µg/mL (≈ 0.00139 µM) in experiment [15] and over 32 µg/mL in [16].

The MIC is the smallest concentration in the dilution series that meets the test's criterion for growth inhibition.
